Each block holds one compound with its values, some of them ahead of it.
Columns and labels:
LC3B-II = experiment: Autophagy assay; type: cell-based; settings: for LC3B-II levels: 4 h, 6 at 5 μM, BafA1 at 100 nM, versus DMSO
Method in brief: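 MDA-MB-231 or MDA-MB-468 cells in DMEM with 10% FBS at 37 °C, 5% CO2, treated 4 h with test compound or DMSO vehicle. Hypoxia (1% O2) served as the autophagy positive control. Bafilomycin A1 (100 nM) was added 4 h before harvest. Cells were lysed in NP40 buffer with protease and phosphatase inhibitors, run on SDS-PAGE and transferred to PVDF. Blots were probed overnight at 4 °C with anti-LC3B (1:3000), then HRP secondary (1:10,000), with ECL detection of LC3B-I and LC3B-II.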

MELK = MELK (Homo sapiens, UniProt Q14680); experiment: MELK kinase activity inhibition; type: biochemical; settings: for change of MELK IC50 / activity relative to parent compound 6: weaker than 6 (higher IC50)
cyclin A2 = experiment: Western blot of cyclin A2 levels; type: cell-based; settings: over 48 h
MDMX = experiment: Immunoblot of MDMX levels; type: cell-based; settings: MDA-MB-231 cells, increasing concentration
Method in brief: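 MDA-MB-231 cells (DMEM, 10% FBS, 37 °C, 5% CO2) were exposed to rising test compound concentrations. Whole-cell RIPA lysates with protease and phosphatase inhibitors were prepared, and 30 µg protein was resolved by 10% SDS-PAGE and moved to nitrocellulose. Blots were probed with primary antibody overnight at 4 °C, then with IRDye 800 anti-mouse or Alexa Fluor 680 anti-rabbit IgG for 1 h at RT. Bands were read by infrared imaging.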

BMX/ETK = molecular target: T1, BMX/ETK (Homo sapiens, UniProt P51813); experiment: Kinase panel IC50, BMX/ETK; type: biochemical
T1 sequence (P51813 1-675): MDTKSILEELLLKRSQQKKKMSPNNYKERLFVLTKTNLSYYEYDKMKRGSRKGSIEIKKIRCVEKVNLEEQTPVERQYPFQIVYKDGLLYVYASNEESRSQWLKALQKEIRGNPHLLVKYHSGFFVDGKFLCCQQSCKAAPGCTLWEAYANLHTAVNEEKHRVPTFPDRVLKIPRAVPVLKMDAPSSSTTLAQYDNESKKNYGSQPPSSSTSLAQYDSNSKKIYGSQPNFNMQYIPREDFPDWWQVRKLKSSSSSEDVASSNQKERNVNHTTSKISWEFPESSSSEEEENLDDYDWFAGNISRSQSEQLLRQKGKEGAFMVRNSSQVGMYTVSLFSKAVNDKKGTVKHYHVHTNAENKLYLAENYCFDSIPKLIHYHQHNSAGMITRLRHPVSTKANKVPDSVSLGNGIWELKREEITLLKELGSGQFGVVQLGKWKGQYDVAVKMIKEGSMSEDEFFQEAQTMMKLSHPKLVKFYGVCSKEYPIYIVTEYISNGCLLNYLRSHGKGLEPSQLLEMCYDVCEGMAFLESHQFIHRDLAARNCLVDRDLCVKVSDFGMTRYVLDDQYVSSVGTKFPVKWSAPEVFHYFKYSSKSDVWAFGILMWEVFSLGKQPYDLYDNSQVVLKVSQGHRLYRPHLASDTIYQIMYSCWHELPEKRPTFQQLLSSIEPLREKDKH

JAK3 = molecular target: T2, JAK3 (Homo sapiens, UniProt P52333); experiment: JAK kinase activity, JAK3; type: biochemical
T2 sequence (P52333 1-1124): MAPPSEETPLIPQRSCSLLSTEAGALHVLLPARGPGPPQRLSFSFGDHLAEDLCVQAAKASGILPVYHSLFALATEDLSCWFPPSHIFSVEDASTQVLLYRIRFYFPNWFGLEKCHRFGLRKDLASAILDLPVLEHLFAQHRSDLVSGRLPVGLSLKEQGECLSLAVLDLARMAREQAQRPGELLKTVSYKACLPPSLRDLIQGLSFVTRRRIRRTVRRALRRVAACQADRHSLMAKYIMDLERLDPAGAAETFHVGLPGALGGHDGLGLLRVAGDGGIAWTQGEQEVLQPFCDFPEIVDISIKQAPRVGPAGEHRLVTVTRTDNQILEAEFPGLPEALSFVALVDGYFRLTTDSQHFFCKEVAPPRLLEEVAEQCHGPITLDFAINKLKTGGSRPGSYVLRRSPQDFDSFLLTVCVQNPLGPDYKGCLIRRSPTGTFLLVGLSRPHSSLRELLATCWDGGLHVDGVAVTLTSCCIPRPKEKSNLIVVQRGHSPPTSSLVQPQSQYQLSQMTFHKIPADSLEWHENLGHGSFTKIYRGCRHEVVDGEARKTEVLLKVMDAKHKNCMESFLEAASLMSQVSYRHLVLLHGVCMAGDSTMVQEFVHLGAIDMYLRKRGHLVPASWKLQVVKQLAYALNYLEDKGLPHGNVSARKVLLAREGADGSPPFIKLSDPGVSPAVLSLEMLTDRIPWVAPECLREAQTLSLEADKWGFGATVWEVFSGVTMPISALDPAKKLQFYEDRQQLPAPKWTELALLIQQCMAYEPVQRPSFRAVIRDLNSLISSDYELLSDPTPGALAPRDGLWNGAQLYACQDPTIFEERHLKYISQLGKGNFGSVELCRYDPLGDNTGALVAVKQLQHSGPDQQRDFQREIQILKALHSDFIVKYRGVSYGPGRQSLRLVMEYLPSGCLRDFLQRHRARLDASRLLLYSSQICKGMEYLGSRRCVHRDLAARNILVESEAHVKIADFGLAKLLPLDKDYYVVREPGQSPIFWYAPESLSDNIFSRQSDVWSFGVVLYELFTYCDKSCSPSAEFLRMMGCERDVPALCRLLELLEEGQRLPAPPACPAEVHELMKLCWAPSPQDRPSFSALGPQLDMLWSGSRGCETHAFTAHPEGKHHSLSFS

p53 = experiment: Western blot of p53 levels; type: cell-based
Bcl-XL = experiment: Western blot of Bcl-XL levels; type: cell-based
phospho Akt = experiment: Western blot of Akt phosphorylation; type: cell-based
JAK2 = JAK2 (Homo sapiens, UniProt O60674); experiment: JAK kinase activity, JAK2; type: biochemical
phospho p53 (Ser15) = experiment: Western blot of p53 Ser15 phosphorylation; type: cell-based; settings: MDA-MB-468 cells, over 48 h
JAK1 = JAK1 (Homo sapiens, UniProt P23458); experiment: JAK kinase activity, JAK1; type: biochemical
survivin = experiment: Western blot of survivin levels; type: cell-based; settings: sustained over 48 h
p21WAF1/CIP1 = experiment: Western blot of p21 levels; type: cell-based; settings: 5 μM, from 4 h, sustained over 48 h
phospho STAT3 (Tyr705) = experiment: Western blot of STAT3 phosphorylation; type: cell-based

MELK, sequence (Q14680 whole entry): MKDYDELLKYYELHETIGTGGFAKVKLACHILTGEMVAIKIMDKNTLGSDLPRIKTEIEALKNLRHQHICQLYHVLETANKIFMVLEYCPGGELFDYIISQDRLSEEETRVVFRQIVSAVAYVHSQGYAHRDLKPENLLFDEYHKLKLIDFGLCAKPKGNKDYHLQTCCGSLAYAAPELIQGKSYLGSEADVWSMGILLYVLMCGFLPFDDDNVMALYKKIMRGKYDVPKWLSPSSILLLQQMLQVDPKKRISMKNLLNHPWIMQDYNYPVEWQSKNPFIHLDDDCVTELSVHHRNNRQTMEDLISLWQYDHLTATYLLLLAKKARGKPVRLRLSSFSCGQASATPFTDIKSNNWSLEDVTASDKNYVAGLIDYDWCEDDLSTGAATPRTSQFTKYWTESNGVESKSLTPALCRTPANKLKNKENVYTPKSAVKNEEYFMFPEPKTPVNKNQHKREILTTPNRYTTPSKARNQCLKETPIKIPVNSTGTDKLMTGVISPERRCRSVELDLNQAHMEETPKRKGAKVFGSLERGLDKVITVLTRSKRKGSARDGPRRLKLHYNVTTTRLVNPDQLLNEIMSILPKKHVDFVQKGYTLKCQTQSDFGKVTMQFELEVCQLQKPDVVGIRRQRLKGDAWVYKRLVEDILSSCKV
JAK1, sequence (P23458 whole entry): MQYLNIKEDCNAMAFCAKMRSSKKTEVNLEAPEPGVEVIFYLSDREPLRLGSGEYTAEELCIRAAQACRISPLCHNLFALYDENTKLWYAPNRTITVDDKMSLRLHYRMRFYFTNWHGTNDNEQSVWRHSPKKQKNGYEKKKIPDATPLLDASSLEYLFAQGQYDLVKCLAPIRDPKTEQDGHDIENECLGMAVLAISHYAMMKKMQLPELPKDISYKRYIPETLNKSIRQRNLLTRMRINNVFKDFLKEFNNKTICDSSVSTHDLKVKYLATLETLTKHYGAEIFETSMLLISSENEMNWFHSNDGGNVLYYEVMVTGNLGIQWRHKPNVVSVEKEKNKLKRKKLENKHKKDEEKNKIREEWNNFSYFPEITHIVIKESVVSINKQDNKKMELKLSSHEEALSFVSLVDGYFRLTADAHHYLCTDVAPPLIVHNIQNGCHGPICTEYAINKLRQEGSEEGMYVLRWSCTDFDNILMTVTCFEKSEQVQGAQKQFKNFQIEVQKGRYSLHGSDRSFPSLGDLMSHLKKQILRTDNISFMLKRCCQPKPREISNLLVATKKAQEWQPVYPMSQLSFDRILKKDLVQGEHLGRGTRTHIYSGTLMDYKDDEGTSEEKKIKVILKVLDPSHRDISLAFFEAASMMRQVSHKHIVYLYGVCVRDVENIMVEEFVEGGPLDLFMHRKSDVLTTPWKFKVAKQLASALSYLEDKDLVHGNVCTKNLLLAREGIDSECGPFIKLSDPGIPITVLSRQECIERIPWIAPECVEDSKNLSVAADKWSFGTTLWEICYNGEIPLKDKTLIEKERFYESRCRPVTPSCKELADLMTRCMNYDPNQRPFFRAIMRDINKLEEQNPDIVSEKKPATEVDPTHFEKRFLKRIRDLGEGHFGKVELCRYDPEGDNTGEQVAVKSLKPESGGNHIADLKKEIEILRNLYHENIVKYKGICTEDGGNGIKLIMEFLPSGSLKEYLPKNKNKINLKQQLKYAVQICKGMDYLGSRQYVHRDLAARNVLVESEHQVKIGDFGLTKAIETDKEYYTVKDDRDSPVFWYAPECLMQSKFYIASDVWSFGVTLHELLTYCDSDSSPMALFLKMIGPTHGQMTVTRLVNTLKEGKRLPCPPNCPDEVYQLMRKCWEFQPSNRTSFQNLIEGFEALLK
JAK2, sequence (O60674 whole entry): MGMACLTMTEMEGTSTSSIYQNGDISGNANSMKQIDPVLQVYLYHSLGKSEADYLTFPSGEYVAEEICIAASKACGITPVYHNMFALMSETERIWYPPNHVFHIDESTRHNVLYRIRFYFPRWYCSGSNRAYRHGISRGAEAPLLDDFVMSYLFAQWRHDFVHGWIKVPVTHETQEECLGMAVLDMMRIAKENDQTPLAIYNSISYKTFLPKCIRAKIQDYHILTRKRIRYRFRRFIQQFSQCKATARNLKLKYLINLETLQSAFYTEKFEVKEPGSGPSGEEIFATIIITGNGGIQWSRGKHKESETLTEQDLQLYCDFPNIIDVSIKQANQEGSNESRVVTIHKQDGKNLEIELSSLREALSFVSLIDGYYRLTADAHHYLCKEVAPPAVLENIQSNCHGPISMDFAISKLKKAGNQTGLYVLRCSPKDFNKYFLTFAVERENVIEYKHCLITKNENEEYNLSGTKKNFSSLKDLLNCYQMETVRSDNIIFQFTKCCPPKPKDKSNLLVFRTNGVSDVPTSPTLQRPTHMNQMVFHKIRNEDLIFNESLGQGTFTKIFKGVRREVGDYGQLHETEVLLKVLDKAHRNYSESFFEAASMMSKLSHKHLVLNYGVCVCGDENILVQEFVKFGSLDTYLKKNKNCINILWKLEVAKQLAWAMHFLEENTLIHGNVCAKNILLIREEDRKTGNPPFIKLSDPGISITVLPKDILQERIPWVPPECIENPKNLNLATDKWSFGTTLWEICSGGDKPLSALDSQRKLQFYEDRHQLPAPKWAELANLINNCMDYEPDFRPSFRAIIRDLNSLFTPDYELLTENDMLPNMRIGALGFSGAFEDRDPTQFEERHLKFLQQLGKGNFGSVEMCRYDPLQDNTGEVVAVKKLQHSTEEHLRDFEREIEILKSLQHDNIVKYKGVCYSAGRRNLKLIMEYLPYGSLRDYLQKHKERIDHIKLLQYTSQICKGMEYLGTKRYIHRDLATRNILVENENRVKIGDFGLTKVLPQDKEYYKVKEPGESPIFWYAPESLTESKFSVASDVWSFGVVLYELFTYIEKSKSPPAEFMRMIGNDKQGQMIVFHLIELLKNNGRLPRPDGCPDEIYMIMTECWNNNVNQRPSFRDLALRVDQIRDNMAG

Structure (SMILES): CO/C1=C\C(C)=C\[C@@H](C)[C@@H](O)[C@@H](C)C/C(C)=C/C=C/[C@H](OC)[C@@H]([C@@H](C)[C@@H](O)[C@H](C)[C@@]2(O)C[C@@H](O)[C@H](C)[C@@H](C(C)C)O2)OC1=O [BafA1, Bafilomycin A1, reference compound]
LC3B-II levels (LC3B-II; MDA-MB-231 cells): more modest increase
LC3B-II levels (LC3B-II; MDA-MB-468 cells): substantial increase

IC50 (MELK): ~1000 nM
IC50 (BMX/ETK): ~1000 nM
inhibition of JAK kinase activity (JAK3) (JAK3): lack of inhibition
inhibition of JAK kinase activity (JAK2) (JAK2): lack of inhibition
inhibition of JAK kinase activity (JAK1) (JAK1): lack of inhibition
Structure (SMILES): CCN(CC)CCCC(C)Nc1nc(/C=C/c2c(Cl)cc(Cl)cc2Cl)nc2ccc(N)cc12 (stereo not shown) [Compound 6, (E)-N^4-(5-(diethylamino)pentan-2-yl)-2-(2,4,6-trichlorostyryl) quinazoline-4,6-diamine]
cyclin A2 level (cyclin A2; MDA-MB-231 cells): down-regulated
cyclin A2 level (cyclin A2; MDA-MB-468 cells): down-regulated
MDMX levels (MDMX): increase
p53 levels (p53; MDA-MB-231 cells): does not affect
p53 levels (p53; MDA-MB-468 cells, over 48 h): no effect
Bcl-XL expression (Bcl-XL; MDA-MB-231 cells): reduced expression
Bcl-XL expression (Bcl-XL; MDA-MB-468 cells): reduced expression
Akt phosphorylation (phospho Akt): no effect
phosphorylation at Ser15 of p53 (phospho p53 (Ser15)): inhibited
survivin level (survivin; MDA-MB-231 cells): down-regulation
survivin level (survivin; MDA-MB-468 cells): down-regulation
LC3B-II levels (LC3B-II; MDA-MB-231 cells): pronounced increase
LC3B-II levels (LC3B-II; MDA-MB-468 cells): pronounced increase
autophagic flux (LC3B-II; MDA-MB-468 or MDA-MB-231 cells, LC3B-II not further increased by co-treatment with BafA1): inhibiting autophagic flux
p21WAF1/CIP1 level (p21WAF1/CIP1; MDA-MB-231 cells): up-regulated
p21WAF1/CIP1 level (p21WAF1/CIP1; MDA-MB-468 cells): up-regulated
STAT3 phosphorylation (phospho STAT3 (Tyr705); MDA-MB-231 cells, levels recover more slowly): inhibited
STAT3 phosphorylation (phospho STAT3 (Tyr705); MDA-MB-468 cells): inhibited
STAT3 phosphorylation, time course (phospho STAT3 (Tyr705); MDA-MB-468 cells, at 4 h, levels restored after 8 h): completely inhibited

change of MELK IC50 / activity relative to parent compound 6 (MELK): little effect
Structure (SMILES): CCN(CC)CCCCNc1nc(/C=C/c2c(Cl)cc(Cl)cc2Cl)nc2ccc(N)cc12 [Compound 18, (E)-N^4-(4-(diethylamino)butyl)-2-(2,4,6-trichlorostyryl) quinazoline-4,6-diamine]

change of MELK IC50 / activity relative to parent compound 6 (MELK): twofold reduction
Structure (SMILES): Nc1ccc2nc(/C=C/c3ccc(C(F)(F)F)cc3)nc(NCCCN3CCOCC3)c2c1 [Compound 20]

— paper PMC6668347 (Bioorganic & medicinal chemistry, 2017)
